Measured values: ChEMBL document CHEMBL1123544, “Syntheses of 5,6,7- and 5,7,8-trioxygenated 3',4'-dihydroxyflavones having alkoxy groups and their inhibitory activities against arachidonate 5-lipoxygenase” (J Med Chem, 1986)

Each compound was assayed against T1, Polyunsaturated fatty acid 5-lipoxygenase (Rattus norvegicus, UniProt P12527) (assay: Ability to inhibit 5-lipoxygenase in rat basophilic leukemia cells.).
T1 sequence (P12527 whole entry): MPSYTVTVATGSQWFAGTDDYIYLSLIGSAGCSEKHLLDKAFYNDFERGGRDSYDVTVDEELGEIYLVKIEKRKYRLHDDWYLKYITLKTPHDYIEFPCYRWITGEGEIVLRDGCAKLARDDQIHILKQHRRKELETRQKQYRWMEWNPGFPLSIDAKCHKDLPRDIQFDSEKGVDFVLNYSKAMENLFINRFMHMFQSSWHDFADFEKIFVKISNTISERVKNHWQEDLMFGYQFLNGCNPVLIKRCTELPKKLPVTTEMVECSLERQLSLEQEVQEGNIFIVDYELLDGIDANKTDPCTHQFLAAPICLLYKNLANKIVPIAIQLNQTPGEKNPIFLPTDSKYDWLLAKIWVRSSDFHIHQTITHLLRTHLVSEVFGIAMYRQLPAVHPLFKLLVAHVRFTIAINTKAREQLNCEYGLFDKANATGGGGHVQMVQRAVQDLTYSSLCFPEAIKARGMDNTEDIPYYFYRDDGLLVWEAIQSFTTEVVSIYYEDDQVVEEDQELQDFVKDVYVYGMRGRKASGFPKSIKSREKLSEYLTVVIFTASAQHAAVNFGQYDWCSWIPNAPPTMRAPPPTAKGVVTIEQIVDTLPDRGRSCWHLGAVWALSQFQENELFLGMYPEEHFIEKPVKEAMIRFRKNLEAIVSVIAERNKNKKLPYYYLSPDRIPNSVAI
Type: cell-based, RBL-1
Method in brief: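 Enzyme: RBL cell sonicate high-speed supernatant, 25–50% ammonium sulfate cut, desalted on Sephadex G-25 (68 μg protein). Compound in ethanol preincubated 5 min with enzyme. Reaction started with 25 μM [1-14C]arachidonic acid, 30 °C for 5 min in 50 mM potassium phosphate pH 7.4 with 2 mM ATP and 2 mM CaCl2. Radio-TLC of 5-HPETE; IC50 from concentration series.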

Compared with CCCCCCCCCCOc1c(OC)cc2oc(-c3ccc(OC(C)=O)c(OC(C)=O)c3)cc(=O)c2c1OC, CCCCCCCCCCCCOc1c(OC)cc2oc(-c3ccc(OC(C)=O)c(OC(C)=O)c3)cc(=O)c2c1OC is 2.5-fold higher in IC50: 0.03 µM for the first, 0.075 µM for the second.

Compared with CCCCCCOc1c(OC)cc2oc(-c3ccc(O)c(O)c3)cc(=O)c2c1OC, CCCCCOc1c(OC)cc2oc(-c3ccc(O)c(O)c3)cc(=O)c2c1OC is 2.5-fold higher in IC50: 0.014 µM for the first, 0.035 µM for the second.

CCCCOc1c(OC)cc2oc(-c3ccc(O)c(O)c3)cc(=O)c2c1O and CCCCCOc1c(OC)cc2oc(-c3ccc(O)c(O)c3)cc(=O)c2c1O are within 1.5-fold of each other in IC50: 0.015 µM for the first, 0.022 µM for the second.

Compared with CCCCCCCCCCCCCCCCOc1c(OC)c(OC)cc2oc(-c3ccc(O)c(O)c3)cc(=O)c12, CCCCCCCCCCCCCCCCOc1c(OC)cc2oc(-c3ccc(O)c(O)c3)cc(=O)c2c1OC is 11-fold higher in IC50: 0.14 µM for the first, 1.5 µM for the second.

Going from CCCCCOc1c(OC)c(OC)cc2oc(-c3ccc(O)c(O)c3)cc(=O)c12 to CCCCCCOc1c(OC)c(OC)cc2oc(-c3ccc(O)c(O)c3)cc(=O)c12, the IC50 falls from 0.032 µM to 0.015 µM (2.1-fold).

Going from COc1cc2oc(-c3ccc(O)c(O)c3)cc(=O)c2c(OCCC(C)C)c1OC to COc1cc2oc(-c3ccc(O)c(O)c3)cc(=O)c2c(OC)c1OCCC(C)C, the IC50 rises from 0.016 µM to 0.026 µM (1.6-fold).

CCCCCCCCCCCCCCCCCCOc1c(OC)cc2oc(-c3ccc(OC(C)=O)c(OC(C)=O)c3)cc(=O)c2c1OC and CCCCCCCCCCCCCCCCOc1c(OC)cc2oc(-c3ccc(OC(C)=O)c(OC(C)=O)c3)cc(=O)c2c1OC are the same in IC50: 10 µM for the first, 10 µM for the second.

Going from CCCCCCCCCCCCOc1cc2oc(-c3ccc(O)c(O)c3)cc(=O)c2c(O)c1OC to CCCCCCCCCCCCOc1c(OC)cc2oc(-c3ccc(O)c(O)c3)cc(=O)c2c1O, the IC50 falls from 0.14 µM to 0.026 µM (5.4-fold). The second is the more potent here.

Going from CCCCCCCCCCCCCCOc1c(OC)c(OC)cc2oc(-c3ccc(O)c(O)c3)cc(=O)c12 to CCCCCCCCCCCCCCOc1c(OC)cc2oc(-c3ccc(O)c(O)c3)cc(=O)c2c1OC, the IC50 rises from 0.028 µM to 0.07 µM (2.5-fold). The first is the more potent here.

CCCCOc1c(OC)c(OC)cc2oc(-c3ccc(O)c(O)c3)cc(=O)c12 and CCCCOc1c(OC)cc2oc(-c3ccc(O)c(O)c3)cc(=O)c2c1OC are within 1.5-fold of each other in IC50: 0.045 µM for the first, 0.052 µM for the second.

Compared with CCCCCCCCCCCCOc1c(OC)cc(O)c2c(=O)cc(-c3ccc(O)c(O)c3)oc12, CCCCCCCCCCCCOc1cc(O)c2c(=O)cc(-c3ccc(O)c(O)c3)oc2c1OC is 1.6-fold higher in IC50: 0.11 µM for the first, 0.18 µM for the second.

CCCCCCCCCCOc1c(OC)cc2oc(-c3ccc(O)c(O)c3)cc(=O)c2c1O and CCCCCCCCOc1c(OC)cc2oc(-c3ccc(O)c(O)c3)cc(=O)c2c1O are the same in IC50: 0.011 µM for the first, 0.011 µM for the second.

First: COc1cc(OC)c2c(=O)cc(-c3ccc(O)c(O)c3)oc2c1OC
Second: COc1cc(O)c2c(=O)cc(-c3ccc(O)c(O)c3)oc2c1OC
The IC50 of the first is 3.9-fold higher: 0.43 µM for the first, 0.11 µM for the second. The second is the more potent here.

Compared with COc1cc2oc(-c3ccc(OC(C)=O)c(OC(C)=O)c3)cc(=O)c2c(OC)c1OC, CCCCOc1c(OC)cc2oc(-c3ccc(OC(C)=O)c(OC(C)=O)c3)cc(=O)c2c1OC is 10-fold lower in IC50: 1 µM for the first, 0.1 µM for the second. The second is the more potent here.

Compared with COc1cc2oc(-c3ccc(O)c(O)c3)cc(=O)c2c(O)c1OC [CIRSILIOL], COc1cc2oc(-c3ccc(O)c(O)c3)cc(=O)c2c(OC)c1OC is 2.5-fold higher in IC50: 0.095 µM for the first, 0.24 µM for the second. The first is the more potent here.

Compared with CCCCCCCCCCCCOc1cc(OC)c(OC)c2oc(-c3ccc(O)c(O)c3)cc(=O)c12, CCCCCCCCCCCCOc1cc(OC)c2c(=O)cc(-c3ccc(O)c(O)c3)oc2c1OC is 1.5-fold higher in IC50: 0.022 µM for the first, 0.033 µM for the second. The first is the more potent here.

CCCCCCCCOc1c(OC)c(OC)cc2oc(-c3ccc(O)c(O)c3)cc(=O)c12 and CCCCCCCCOc1c(OC)cc2oc(-c3ccc(O)c(O)c3)cc(=O)c2c1OC are within 1.5-fold of each other in IC50: 0.019 µM for the first, 0.022 µM for the second.

CCCCCCCCOc1c(OC)cc2oc(-c3ccc(OC(C)=O)c(OC(C)=O)c3)cc(=O)c2c1OC and CCCCCCOc1c(OC)cc2oc(-c3ccc(OC(C)=O)c(OC(C)=O)c3)cc(=O)c2c1OC are within 1.5-fold of each other in IC50: 0.042 µM for the first, 0.05 µM for the second.

CCCCCCCCCCCCCCCCCCOc1c(OC)c(OC)cc2oc(-c3ccc(O)c(O)c3)cc(=O)c12 and CCCCCCCCCCCCCCCCCCOc1c(OC)cc2oc(-c3ccc(O)c(O)c3)cc(=O)c2c1OC are within 1.5-fold of each other in IC50: 9 µM for the first, 10 µM for the second.

Compared with CCCCCCCCCCCCOc1cc2oc(-c3ccc(O)c(O)c3)cc(=O)c2c(OC)c1OC, CCCCCCCCCCCCOc1c(OC)cc2oc(-c3ccc(O)c(O)c3)cc(=O)c2c1OC is 3.3-fold lower in IC50: 0.1 µM for the first, 0.03 µM for the second. The second is the more potent here.

First: CCCCCCCCCCCCCCOc1c(OC)cc2oc(-c3ccc(OC(C)=O)c(OC(C)=O)c3)cc(=O)c2c1OC
Second: CCCCCOc1c(OC)cc2oc(-c3ccc(OC(C)=O)c(OC(C)=O)c3)cc(=O)c2c1OC
The IC50 of the first is 360-fold higher: 10 µM for the first, 0.028 µM for the second.

CCCCCCCCCCCCOc1c(OC)c(OC)cc2oc(-c3ccc(O)c(O)c3)cc(=O)c12 and CCCCCCCCCCOc1c(OC)c(OC)cc2oc(-c3ccc(O)c(O)c3)cc(=O)c12 are the same in IC50: 0.018 µM for the first, 0.018 µM for the second.

Going from CCCCCCCCCCOc1c(OC)cc2oc(-c3ccc(O)c(O)c3)cc(=O)c2c1OC to CCCCCCCCCCCCOc1c(OC)cc(OC)c2c(=O)cc(-c3ccc(O)c(O)c3)oc12, the IC50 rises from 0.017 µM to 0.11 µM (6.5-fold). The first is the more potent here.

Going from COc1cc2oc(-c3ccc(O)c(O)c3)cc(=O)c2c(O)c1OCCC(C)C to CCCCCCOc1c(OC)cc2oc(-c3ccc(O)c(O)c3)cc(=O)c2c1O, the IC50 rises from 0.009 µM to 0.02 µM (2.2-fold).

CCCCCCCCCCCCCCCCOc1c(OC)cc2oc(-c3ccc(O)c(O)c3)cc(=O)c2c1O and CCCCCCCCCCCCCCCCCCOc1c(OC)cc2oc(-c3ccc(O)c(O)c3)cc(=O)c2c1O are the same in IC50: 10 µM for the first, 10 µM for the second.

Work on CCCCCCCCCCCCCCOc1c(OC)cc2oc(-c3ccc(O)c(O)c3)cc(=O)c2c1O yielded an IC50 of 10 µM.
